From ChEMBL document CHEMBL1153581, “Synthesis, antiviral and anticancer activity of some novel thioureas derived from N-(4-nitro-2-phenoxyphenyl)-methanesulfonamide” (Eur J Med Chem, 2009)
Values after ≈ are worked out from the molar mass of the structure shown.

Key:
Cytomegalovirus = assay: Antiviral activity against Cytomegalovirus Davis infected in HEL cells assessed as reduction in virus plaque formation; type: functional, organism-based; details: Human betaherpesvirus 5, Davis
Outline: (§1)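 Plaque reduction in HEL cells against CMV (AD-169, Davis) or VZV (TK⁺ OKA, TK⁻ 07/1), using a virus input of 20 PFU. EC50 is the concentration that reduced plaque formation by 50%.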

Human alphaherpesvirus 2 = assay: Antiviral activity against Herpes simplex virus 2 infected in HEL cells assessed as protection against in virus-induced cytopathogenicity; type: functional
[1] = Cytotoxicity against Cytomegalovirus infected HEL cells assessed as reduction in cell growth; type: cell-based; details: human
Human alphaherpesvirus 3 [2] = assay: Antiviral activity against thymidine kinase deficient Varicella Zoster Virus 07/1 infected in HEL cells assessed as reduction in virus plaque formation; type: functional, organism-based; details: Human alphaherpesvirus 3, 07/1, HEL; outline: as §1
Human alphaherpesvirus 3 [3] = assay: Antiviral activity against Varicella Zoster Virus OKA infected in HEL cells assessed as reduction in virus plaque formation; type: functional, organism-based; details: Human alphaherpesvirus 3, OKA; outline: as §1
Coxsackievirus B4 [4] = assay: Antiviral activity against Coxsackievirus B4 infected in human HeLa cells assessed as protection against virus-induced cytopathogenicity; type: functional; details: Enterovirus B
[5] = tested on: Mammalian orthoreovirus 1; assay: Antiviral activity against Reovirus 1 infected in african green monkey Vero cells assessed as protection against virus-induced cytopathogenicity; type: functional
Human alphaherpesvirus 1 [6] = assay: Antiviral activity against acyclovir-resistant thymidine kinase-deficient HSV1 KOS infected in human HEL cells assessed as protection against virus-induced cytopathogenicity; type: functional; details: Human alphaherpesvirus 1, KOS
[7] = Cytotoxicity against HIV-1 3B infected human MT4 cells; type: cell-based; details: HIV-1 3B-infected MT4 cells
[8] = tested on: Human immunodeficiency virus 1; assay: Antiviral activity against HIV-1 3B infected human MT4 cells assessed as protection against virus-induced cytopathogenicity; type: functional, organism-based; details: Human immunodeficiency virus 1, 3B
Outline: (§2)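 HIV-1 (IIIB) or HIV-2 (ROD) infection of MT-4 cells, scored as protection against virus-induced cytopathicity. IC50 was derived from protection.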

Human betaherpesvirus 5 = assay: Antiviral activity against Cytomegalovirus AD169 infected in HEL cells assessed as reduction in virus plaque formation; type: functional, organism-based; details: Human betaherpesvirus 5, AD169, HEL; outline: as §1
[9] = Cytotoxicity against Varicella Zoster Virus infected human […] cells assessed as change in cell morphology; type: cell-based
Human respirovirus 3 = assay: Antiviral activity against Parainfluenza-3 virus infected in african green monkey Vero cells assessed as protection against virus-induced cytopathogenicity; type: functional
[10] = tested on: Human immunodeficiency virus 2; assay: Antiviral activity against HIV-2 ROD infected in human MT4 cells assessed as protection against virus-induced cytopathogenicity at 125 ug/ml; type: functional, ISOLATE ROD
Outline: (§3)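 MT-4 cells infected with HIV-1 (IIIB) or HIV-2 (ROD), with maximum protection (%) against virus-induced cytopathicity recorded at 125 of compound.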

HeLa = assay: Cytotoxicity against human HeLa cells assessed as change in cell morphology; type: functional
Outline: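 The minimum cytotoxic concentration (MCC) is the concentration causing a microscopically detectable alteration of cell morphology in the uninfected host cell culture.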

Human alphaherpesvirus 1 [11] = assay: Antiviral activity against HSV1 KOS infected in HEL cells assessed as protection against virus-induced cytopathogenicity; type: functional; details: Human alphaherpesvirus 1, KOS
[12] = tested on: Vesicular stomatitis virus; assay: Antiviral activity against sVesicular stomatitis virus infected in HEL cells assessed as protection against virus-induced cytopathogenicity; type: functional
[13] = tested on: Respiratory syncytial virus; assay: Antiviral activity against RSV infected in human HeLa cells assessed as protection against virus-induced cytopathogenicity; type: functional
[14] = tested on: Human immunodeficiency virus 1; assay: Antiviral activity against HIV-1 3B infected in human MT4 cells assessed as protection against virus-induced cytopathogenicity at 125 ug/ml; type: functional; outline: as §3
[15] = Cytotoxicity against Varicella Zoster Virus infected human […] cells assessed as reduction in cell growth; type: cell-based
[16] = Cytotoxicity against HEL cells assessed as change in cell morphology; type: cell-based; details: human
Outline: (§4)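 HEL cell cultures examined under the microscope. Minimal cytotoxic concentration (MCC) is the concentration that causes a microscopically detectable alteration of cell morphology. Compounds were tested at subtoxic concentrations alongside the antiviral tests.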

[17] = Cytotoxicity against african green monkey Vero cells assessed as change in cell morphology; type: cell-based; details: chlorocebus sabaeus
Outline: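 Vero cell cultures were used for the broad-spectrum antiviral screen. The MCC endpoint is the lowest concentration that causes a microscopically detectable alteration of cell morphology. Activity was called when 5 × MIC < MCC.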

[18] = tested on: Human immunodeficiency virus 2; assay: Antiviral activity against HIV-2 ROD infected human MT4 cells assessed as protection against virus-induced cytopathogenicity; type: functional, organism-based; details: Human immunodeficiency virus 2, ISOLATE ROD; outline: as §2
Sindbis virus = assay: Antiviral activity against Sindbis virus infected in african green monkey Vero cells assessed as protection against virus-induced cytopathogenicity; type: functional
Coxsackievirus B4 [19] = assay: Antiviral activity against Coxsackievirus B4 infected in african green monkey Vero cells assessed as protection against virus-induced cytopathogenicity; type: functional; details: Enterovirus B
[20] = Cytotoxicity against Cytomegalovirus infected HEL cells assessed as change in cell morphology; type: cell-based; details: human; outline: as §4
[21] = tested on: Vesicular stomatitis virus; assay: Antiviral activity against Vesicular stomatitis virus infected in human HeLa cells assessed as protection against virus-induced cytopathogenicity; type: functional
Punta Toro virus = assay: Antiviral activity against Punta Toro virus infected in african green monkey Vero cells assessed as protection against virus-induced cytopathogenicity; type: functional
[22] = Selectivity index, ratio of MCC for HEL cells to MIC50 for vesicular stomatitis virus; type: functional
Outline: (§5)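 In HEL cell cultures, SI = MCC/MIC. MCC is the concentration giving microscopically detectable alteration of HEL cell morphology, and MIC is the minimal concentration effective against vaccinia or VSV cytopathicity.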

[23] = Selectivity index, ratio of MCC for HEL cells to MIC50 for vaccinia virus; type: functional; outline: as §5

Compound	EC50 (Cytomegalovirus) [µg/mL]	MIC50 (Human alphaherpesvirus 2) [µg/mL]	CC50 [1] [µg/mL]	EC50 (Human alphaherpesvirus 3 [2]) [µg/mL]	EC50 (Human alphaherpesvirus 3 [3]) [µg/mL]	MIC50 (Coxsackievirus B4 [4]) [µg/mL]	MIC50 [5] [µg/mL]	MIC50 (Human alphaherpesvirus 1 [6]) [µg/mL]	CC50 [7] [µg/mL]	IC50 [8] [µg/mL]	EC50 (Human betaherpesvirus 5) [µg/mL]	CC50 [9] [µg/mL]	MIC50 (Human respirovirus 3) [µg/mL]	MCC (HeLa) [µg/mL]	MIC50 (Human alphaherpesvirus 1 [11]) [µg/mL]	MIC50 [12] [µg/mL]	MIC50 [13] [µg/mL]	CC50 [15] [µg/mL]	MCC [16] [µg/mL]	MCC [17] [µg/mL]	other results
CCNC(=S)Nc1ccc(NS(C)(=O)=O)c(Oc2ccccc2)c1	> 100	120 (≈ 328 µM)	> 100	> 100	> 100	> 40	> 40	120 (≈ 328 µM)	> 125	54.8 (≈ 150 µM)	> 100	> 100	≥ 24	200	120 (≈ 328 µM)	> 200	> 40	> 100	> 200	200	Activity [10]: 89.5%; Activity [14]: 97%; IC50 [18]: 65.9 µg/mL (≈ 180 µM); MIC50 (Sindbis virus): > 40 µg/mL; MIC50 (Coxsackievirus B4 [19]): > 40 µg/mL; CC50 [20]: > 100 µg/mL; MIC50 [21]: > 40 µg/mL; MIC50 (Punta Toro virus): > 40 µg/mL
CS(=O)(=O)Nc1ccc(NC(=S)NCCc2ccccc2)cc1Oc1ccccc1	> 20	> 8	48 (≈ 109 µM)	> 20	> 20	> 8	> 1.6	> 8	20.8 (≈ 47.1 µM)	> 20.8	> 20	≥ 100	> 1.6	40	> 8	> 8	> 8	48 (≈ 109 µM)	40	8	IC50 [18]: > 20.8 µg/mL; MIC50 (Sindbis virus): > 1.6 µg/mL; MIC50 (Coxsackievirus B4 [19]): > 1.6 µg/mL; CC50 [20]: 100 µg/mL (≈ 226 µM); MIC50 [21]: > 8 µg/mL; MIC50 (Punta Toro virus): > 1.6 µg/mL
CS(=O)(=O)Nc1ccc(NC(=S)NC2CCCCC2)cc1Oc1ccccc1	> 4	> 8	33.6 (≈ 80.1 µM)	> 0.8	> 20	> 8	> 1.6	> 8	35.3 (≈ 84.1 µM)	> 35.3	> 4	≥ 4	> 1.6	40	> 8	> 8	> 8	82.4 (≈ 196 µM)	40	8	IC50 [18]: > 35.3 µg/mL; MIC50 (Sindbis virus): > 1.6 µg/mL; MIC50 (Coxsackievirus B4 [19]): > 1.6 µg/mL; CC50 [20]: 20 µg/mL (≈ 47.7 µM); MIC50 [21]: > 8 µg/mL; MIC50 (Punta Toro virus): > 1.6 µg/mL
CS(=O)(=O)Nc1ccc(NC(=S)Nc2ccc([N+](=O)[O-])cc2)cc1Oc1ccccc1	54.7 (≈ 119 µM)	> 8	> 100	> 20	> 20	> 8	> 8	8 (≈ 17.4 µM)	15.2 (≈ 33.1 µM)	> 15.2	54.7 (≈ 119 µM)	100 (≈ 218 µM)	> 8	40	> 8	8 (≈ 17.4 µM)	> 8	> 100	40	40	Selectivity Index [22]: 5; Selectivity Index [23]: 5; IC50 [18]: > 15.2 µg/mL; MIC50 (Sindbis virus): > 8 µg/mL; MIC50 (Coxsackievirus B4 [19]): > 8 µg/mL; CC50 [20]: > 100 µg/mL; MIC50 [21]: > 8 µg/mL; MIC50 (Punta Toro virus): > 8 µg/mL
